M5 ag: agonists of human muscarinic M5 receptor (CHRM5). AID 624037. hit rate 0.19% among 360,000. CHO-K1 hM5 cells, Fluo-8 calcium fluorescence; 0% DMSO wells, 100% maximal acetylcholine response. activation, % at 3 µM;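 active = activation above the run's mean over test compounds plus 3 SD, cut at about 23% in these data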;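 also: signal is peak over basal fluorescence ratio across the kinetic read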
Target sequence (P08912 whole entry, looked up): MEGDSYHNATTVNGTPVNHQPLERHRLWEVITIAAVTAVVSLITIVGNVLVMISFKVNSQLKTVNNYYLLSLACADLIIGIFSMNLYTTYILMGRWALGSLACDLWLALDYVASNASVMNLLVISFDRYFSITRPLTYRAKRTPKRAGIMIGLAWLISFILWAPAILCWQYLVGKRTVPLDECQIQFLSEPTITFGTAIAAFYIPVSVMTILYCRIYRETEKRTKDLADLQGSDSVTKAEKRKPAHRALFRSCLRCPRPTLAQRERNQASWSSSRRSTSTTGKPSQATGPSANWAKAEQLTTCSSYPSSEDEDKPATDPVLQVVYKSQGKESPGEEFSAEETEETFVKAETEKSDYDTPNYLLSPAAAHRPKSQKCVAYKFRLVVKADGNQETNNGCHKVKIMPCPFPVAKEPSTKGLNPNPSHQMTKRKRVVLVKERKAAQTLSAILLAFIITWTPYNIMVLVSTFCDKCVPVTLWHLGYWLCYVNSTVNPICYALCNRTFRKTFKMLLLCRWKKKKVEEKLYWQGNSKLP
CHRM4 agonist: CHRM4 agonism in calcium assay; hit rate 0.14% among 360,000; CHO-K1 hM4/Gqi5, Fluo-8 calcium fluorescence; vehicle 0%, full acetylcholine response 100%; activation, % at 3 µM;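 active = activation above the run mean over all test wells plus 3 SD, cut at about 32% in these data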;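 also: peak over basal fluorescence ratio per well then scaled between controls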
M5 PAM: CHRM5 positive allosteric modulation. CHO-K1 hM5, Fluo-8 calcium, ACh EC20 PAM; 0% = ACh EC20, 100% = ACh EC100. hit rate 0.3% among 360,000. activation, % at 3 µM. P08912;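 active = activation above the run cutoff, the mean activation of all test compounds plus 3 SD, cut at about 18% in these data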
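System – CHO-K1 hM5 cells · Compound – 3 µM, single dose · Incubation – compound preincubation 140 s before EC20 acetylcholine addition · Technique – Fluo-8 calcium fluorescence · Measure – Max/basal fluorescence ratio as % of EC20–EC100 ACh window · Benchmarks – low control EC20 acetylcholine (0%), high control EC100 acetylcholine (100%) · Replication – singlicate, one well per test compound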
CHRM4 PAM: potentiates acetylcholine response at human M4 receptor; activation, % at 3 µM; CHO-K1 hM4/Gqi5, Fluo-8 calcium fluorescence, ACh EC20; 0% = ACh EC20, 100% = maximal ACh; hit rate 0.4% among 360,000; P08173; AID 624126;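 active = activation above its plate's cutoff, the mean activation of sample wells plus 3 SD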
CHRM5 antagonist: blocks acetylcholine activation of human M5 receptor; inhibition, % at 3 µM; CHO-hM5 cells, Fluo-8 calcium fluorescence, ACh EC80; hit rate 0.59% among 360,000; P08912; AID 624040;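 active = inhibition above a per-plate cutoff, the mean of that plate's test compounds plus 3 SD, cut at about 27% in these data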
M4 antag: blocks acetylcholine activation of human M4 receptor; P08173; inhibition, % at 3 µM; hit rate 0.73% among 360,000; AID 624125; CHO-hM4 cells, ACh EC80, Fluo-8 calcium fluorescence;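 active = inhibition above its plate's cutoff, the mean inhibition of sample wells plus 3 SD, cut at about 27% in these data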
A number is an active result; n = inactive; + = active, no number. Only some compounds are listed: those with a hit (about 1.9% of all), similar ones and a draw of the others.

SMILES	M5 ag	CHRM4 agonist	M5 PAM	CHRM4 PAM	CHRM5 antagonist	M4 antag
O=C(CN1CCN(Cc2ccccc2)CC1)Nc1ccccc1-c1ccccc1	n	n	n	n	n	n
Cc1c(C)c2c(OCC(=O)N[C@@H](Cc3ccccc3)C(=O)O)cc3c(c2oc1=O)CCC(C)(C)O3	n	n	n	n	n	n
CCOC(=O)C1CCCN(C(=O)COc2ccc(C(C)(C)C)cc2)CC1 (stereo not drawn)	n	n	n	n	n	n
C/C(=N/NC(=O)c1cc(-c2ccccc2)nc2c(Cl)cccc12)c1cccnc1	n	n	25	26	n	n
CSc1cccc(NC(=S)N(CCN(C)C)C(C)c2ccncc2)c1 (stereo not drawn)	n	n	n	n	n	n
CC(C)C1S/C(=N/N=C/c2ccco2)NC1=O (stereo not drawn)	n	n	n	n	n	30
COc1ccc2[nH]c3c(N4CCc5ccccc5C4)ncnc3c2c1	n	n	n	n	n	n
CC1(c2ccc(OC(F)F)cc2)NC(=O)N(CC(=O)NC2CCCCC2)C1=O (stereo not drawn)	n	n	n	n	n	n
CCc1ccc(NC(=O)C2CCCN(S(=O)(=O)c3ccc4[nH]c(=O)ccc4c3)C2)cc1 (stereo not drawn)	n	n	n	n	n	n
O=C(CNS(=O)(=O)c1cccs1)N1CCN(c2ccccc2F)CC1	n	n	n	17	n	n
COc1ccc(S(=O)(=O)N2CCCCC2C(=O)O)cc1OC (stereo not drawn)	n	n	21	n	n	n
O=c1ccc2c(-c3ccccc3)c3ccc(O)cc3oc-2c1	797	+	n	n	86	86
O=c1oc2c(CN3CCCCC3)c(O)ccc2c2c1CCCC2	n	n	n	n	n	35
CC(C)(C)C(=O)CC1(O)C(=O)N(Cc2ccc(Cl)cc2)c2ccccc21 (stereo not drawn)	n	n	n	38	n	n
COc1cc2c(cc1OC)CN(C(=O)C1CCCN1S(=O)(=O)c1ccc(F)cc1)CC2 (stereo not drawn)	n	n	n	17	n	n
Cc1occc1-c1nnc(SCC(=O)Nc2nc(C(C)(C)C)cs2)o1	n	n	n	n	30	n
c1ccc(CC2CCN(c3ncnc4sccc34)CC2)cc1	n	n	n	n	38	n
O=C(Nc1ccccc1)OCc1cncs1	n	n	18.3	n	n	n
COc1ccccc1NS(=O)(=O)c1cccc(NC(=O)Nc2ccc(Cl)cc2)c1	n	n	n	n	66	46
COc1cccc(OC)c1C(=O)Nc1cccc(S(=O)(=O)Nc2ccccc2Cl)c1	n	n	n	n	n	n
COc1ccc(/C(O)=C2\C(=O)C(=O)N(c3cc(C)on3)C2c2ccc(OC)c(OC)c2)cc1OC (stereo not drawn)	n	n	n	n	n	n
O=C(/C=C/c1ccc2c(c1)OCCO2)c1ccccc1	n	n	24	n	n	n
CC(Oc1ccc(Cl)cc1)C(=O)Nc1ccc(S(=O)(=O)N2CCOCC2)cc1 (stereo not drawn)	38	53	n	n	n	n
Cc1ccc(OCc2nc(-c3ccc(-n4cccc4)cc3)no2)cc1C	n	n	n	n	n	n
COc1ccc2c(c1)OC[C@H]1[C@H]2N2C(=O)c3cc(F)ccc3NC(=O)[C@@]2(C)[C@H]1c1ccccc1	n	n	n	n	n	57
SMILES	M5 ag	CHRM4 agonist	M5 PAM	CHRM4 PAM	CHRM5 antagonist	M4 antag
CCOC(=O)C1(CCCc2ccccc2)CCN(C(=O)CSC)CC1	n	n	n	n	n	n
COc1cc(C=Nc2ccccc2C(=O)Nc2ccccc2)cc(OC)c1OC	n	n	n	n	n	n
S=C(Nc1ccccn1)NC1CCCCC1	n	n	n	n	n	n
Cc1cccc(C)c1NC(=O)COC(=O)C1C2CC3OC(=O)C1C3C2 (stereo not drawn)	n	n	n	n	n	n
Cc1ccc(NC(=O)CSc2nn(-c3ccccc3)c(=S)s2)cc1S(=O)(=O)N(C)C	n	n	n	n	30	n
CC(=O)c1c(C)[nH]c(C(=O)COc2cc(C)ccc2C(C)C)c1C	n	n	n	n	40.5	39.0
CCOC(=O)C1(CCCc2ccccc2)CCN(C2CCN(C(C)=O)CC2)CC1	n	n	n	n	30.1	n
COCCNCCOc1ccc(C)cc1[N+](=O)[O-]	n	n	n	n	n	n
CS(=O)(=O)Nc1cccc(-c2cn3c(n2)SCC3)c1	n	n	n	n	31.3	n
COc1ccc(CCNCc2ccc(-c3ccccc3)cc2)cc1OC	n	34	n	n	n	n
CC(C)N(Cc1nccn1C)C(=O)CC1C(=O)NCCN1Cc1ccccc1C(F)(F)F (stereo not drawn)	n	n	n	n	n	n
Cc1cc(NC(=O)CN2C(=O)NC(C)(c3ccc(OC(F)F)cc3)C2=O)no1 (stereo not drawn)	n	n	n	n	n	n
CCOC(=O)C1(C(F)(F)F)N=C(C(F)(F)F)Nc2ccccc21 (stereo not drawn)	n	n	n	n	n	n
COc1ccc(-c2ccc(C(=O)NCc3ccc(F)c(F)c3)c3occc23)c(C)c1	n	n	n	n	n	n
CCOC(=O)N1CCN(C(=O)C[C@@H]2C[C@@]3(C(=O)OC)CCCCC=C3N(Cc3ccc(Cl)cc3Cl)C2=O)CC1	n	n	n	n	n	n
CCOC(=O)C1CN(S(=O)(=O)c2ccc(C)cc2)C1	n	n	20	n	n	n
COC(=O)NNC(=O)c1ccc(Cl)cc1Cl	n	n	n	n	n	n
O=C(CNS(=O)(=O)c1ccc(F)cc1)N1CCN(c2ccccc2)CC1	n	n	n	n	n	27
Cc1ccc(Cl)c2c1NC(=O)C2(O)CC(=O)c1ccccc1O (stereo not drawn)	n	n	n	n	n	n
O=C(CN1C(=O)NC2(CCCCCCC2)C1=O)N1CCN(C(=O)c2ccco2)CC1	n	n	n	n	n	n
CCCCCNC(=O)C(CCc1ccccc1)n1c(=O)c(-c2cc3ccccc3[nH]2)nc2ccccc21 (stereo not drawn)	n	n	n	n	n	n
O=C(Cc1ccccc1)Nc1nnc(-c2cccc([N+](=O)[O-])c2)s1	n	n	n	35	n	n
CCC(C)[C@H](NC(=O)N1CC(=O)Nc2ccccc21)C(=O)N1CCC[C@H]1C(=O)O (stereo partly drawn)	n	n	n	n	n	101
COC(=O)c1ccc(CSc2ccc3nnc(-c4ccccn4)n3n2)o1	n	n	n	n	n	n
CC(C)CNC(=S)NNC(=O)c1ccco1	n	n	n	38	n	n
CCOC(=O)N1CCC(NC(=S)Nc2ccc3nc(N4CCN(CC)CC4)cc(C)c3c2)CC1	n	n	n	n	n	37
